In data set [1] the target is T1, Disintegrin and metalloproteinase domain-containing protein 17 (Homo sapiens, UniProt P78536). The experiment in a line: Inhibition of human TNF-alpha by fluorescent spectroscopy. It counts as functional.
The species named for data set [2] is Mus musculus. Briefly: Inhibition of NO production in mouse Raw 264.7 cells assessed as No2- accumulation in the medium after 24 hrs. Format: functional, cell-based. A digest of the protocol:
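RAW264.7 cells cultured with inhibitors for 24 h. Supernatant mixed 1:1 with Griess reagent (1% sulfanilamide, 0.1% naphthylethylenediamine dihydrochloride, 2% phosphoric acid), 10 min at room temperature. Absorbance read at 540 nm against a NaNO2 standard curve.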

Data set [3] addresses T1, Disintegrin and metalloproteinase domain-containing protein 17. Briefly: Inhibition of human TACE by fluorescent spectroscopy.
In data set [4] the test system is Rattus norvegicus. Briefly: Antiinflammatory activity in Sprague-Dawley rat assessed as inhibition of carrageenan-induced paw edema at 30 mg/kg, ip administered 30 mins before carrageenan challenge measured at 6 hrs. Format: functional. The arrangement: scale not given: the % may be the effect or the level left. As to conditions: route intraperitoneal; call rule not given here. The gist of the method:
(§1)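 SD rats (150 g, 5 weeks, SPF), five per group: vehicle, indomethacin 10 mg/kg (DMSO/Tween 80/H2O 1:4:95) as positive control, or compound at 30 or 100 mg/kg (ethanol/PEG 400-based vehicle), given ip. Ankle thickness measured by caliper; swelling expressed as % increase over pre-treatment thickness. Inhibition taken relative to vehicle at 6 h and later time point.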
Background: The carrageenan paw model is a standard test of acute inflammation.

A short description of data set [5]: Clearance in Sprague-Dawley rat at 5 mg/kg, iv. It counts as ADME, organism-based. Further details: dose 5 mg/kg, route intravenous. The conditions noted are these: in vivo. The gist of the method: (§2)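 Male SD rats (10 weeks old, 285–305 g), cannulated in the right jugular vein, dosed iv or po with compound in saline, N = 3 per route. Blood drawn through the cannula at set times over 24 h and spun for plasma. Acetonitrile protein precipitation with carbamazepine internal standard, LC/MS/MS in positive MRM mode, non-compartmental analysis.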

The nature of data set [6]: Mean residence time (infinity) in Sprague-Dawley rat at 30 mg/kg, po. It counts as ADME, organism-based. Further details: dose 30 mg/kg, route oral. As to conditions: in vivo. A digest of the protocol: as §2
The nature of data set [7]: Volume of distribution at steady state in Sprague-Dawley rat at 5 mg/kg, iv. Format: ADME, organism-based. Further details: dose 5 mg/kg, route intravenous. The conditions noted are these: in vivo, read-out: Vdss. A digest of the protocol: as §2
A short description of data set [8]: AUC (0 to infinity) in Sprague-Dawley rat at 30 mg/kg, po. Further details: time infinity, dose 30 mg/kg, route oral. Format: ADME, organism-based. The conditions noted are these: plasma. The gist of the method:
as §2

Data set [9] can be described thus: Half life in Sprague-Dawley rat at 30 mg/kg, po. Further details: dose 30 mg/kg, route oral. Format: ADME, organism-based. As to conditions: in vivo. A digest of the protocol: as §2
Data set [10] is described as follows: Tmax in Sprague-Dawley rat at 30 mg/kg, po. It counts as ADME, organism-based. Further details: dose 30 mg/kg, route oral. As to conditions: in vivo. A digest of the protocol:
as §2

Data set [11] is described as follows: Mean residence time (infinity) in Sprague-Dawley rat at 5 mg/kg, iv. Format: ADME, organism-based. The arrangement: dose 5 mg/kg, route intravenous. The conditions noted are these: in vivo. A digest of the protocol: as §2
Data set [12] is described as follows: Oral bioavailability in Sprague-Dawley rat at 30 mg/kg, po. It counts as ADME, organism-based. As to conditions: in vivo. A digest of the protocol: as §2
Data set [13] concerns the target Matrix metalloproteinase-9 (Homo sapiens, UniProt P14780). The experiment in a line: Inhibition of human MMP9 in cell-free system by fluorescent spectroscopy. A digest of the protocol: (§3)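 Recombinant human MMP-3 or MMP-9 catalytic domain with fluorogenic quenched peptide Mca-Pro-Leu-Gly-Leu-Dpa-Ala-Arg-NH2. Cleavage followed as fluorescence increase (excitation 324, emission 420). Rate of emission change taken as enzyme activity; IC50 values are means of three experiments.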

Data set [14] in a line: AUC (0 to infinity) in Sprague-Dawley rat at 5 mg/kg, iv. As to conditions: plasma. It counts as ADME, organism-based. Further details: time infinity, dose 5 mg/kg, route intravenous. The gist of the method: as §2
Data set [15] is described as follows: Half life in human liver microsomes at 40 uM by LC/MS/MS. Format: ADME, Microsome. The gist of the method:
(§4)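 Compound at 40 µM with human liver microsomes (1 mg/mL), preincubated 5 min at 37 °C, then started with NADPH (1 mM final). Aliquots taken at 0, 15, 45 and 80 min and quenched with ice-cold acetonitrile containing carbamazepine internal standard. Centrifuged, then LC/MS/MS for parent; half-life and microsomal clearance derived.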
On the technique in general: Liver microsomes are vesicles of endoplasmic reticulum, rich in cytochrome P450 enzymes.

The subject of data set [16] is Rattus norvegicus. Briefly: Antiinflammatory activity in Sprague-Dawley rat assessed as inhibition of carrageenan-induced paw edema at 100 mg/kg, ip administered 30 mins before carrageenan challenge measured at 12 hrs. Format: functional. Further details: scale not given: the % may be the effect or the level left. As to conditions: route intraperitoneal. A digest of the protocol: as §1

Another data set concerns the target T2, Interstitial collagenase (Homo sapiens, UniProt P03956).
T2 sequence (P03956 whole entry): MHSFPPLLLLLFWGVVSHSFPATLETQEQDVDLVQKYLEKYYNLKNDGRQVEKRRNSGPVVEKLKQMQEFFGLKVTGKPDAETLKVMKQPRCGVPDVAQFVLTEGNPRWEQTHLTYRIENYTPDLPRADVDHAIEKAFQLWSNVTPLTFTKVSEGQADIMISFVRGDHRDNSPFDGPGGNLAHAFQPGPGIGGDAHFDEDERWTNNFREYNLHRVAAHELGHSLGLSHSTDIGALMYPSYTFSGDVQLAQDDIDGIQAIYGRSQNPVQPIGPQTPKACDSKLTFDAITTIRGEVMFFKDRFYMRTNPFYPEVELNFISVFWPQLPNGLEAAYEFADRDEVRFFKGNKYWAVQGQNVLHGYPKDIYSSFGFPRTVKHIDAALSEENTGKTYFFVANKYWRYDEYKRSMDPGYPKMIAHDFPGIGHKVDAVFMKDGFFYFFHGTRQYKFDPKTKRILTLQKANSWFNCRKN
Briefly: Inhibition of human MMP1 in cell-free system by fluorescent spectroscopy.

Data set [17] is described as follows: Half life in Sprague-Dawley rat at 5 mg/kg, iv. Format: ADME, organism-based. The arrangement: dose 5 mg/kg, route intravenous. The conditions noted are these: in vivo. A digest of the protocol: as §2
Data set [18] is described as follows: Cmax in Sprague-Dawley rat at 30 mg/kg, po. It counts as ADME, organism-based. Further details: dose 30 mg/kg, route oral. As to conditions: in vivo. The gist of the method:
as §2

Data set [19] concerns Mus musculus. The experiment in a line: Inhibition of LPS-alpha induced TNF-alpha production in BALB/c mouse assessed as decreased plasma TNF level at 30 mg/kg, po administered post LPS challenge measured after 60 mins by ELISA. Format: functional. As to conditions: 1 h. A digest of the protocol: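 BALB/c mice (7–9 weeks), four per group, fasted 24 h. LPS given ip; compound given orally at 30 mg/kg ([…]). Serum collected from the heart and TNF-α measured by ELISA; percent inhibition reported.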

A short description of data set [20]: Metabolic stability in human liver microsomes at 40 uM by LC/MS/MS. It counts as ADME, Microsome. A digest of the protocol:
as §4

Data set [21] has as its system Rattus norvegicus. The experiment in a line: Antiinflammatory activity in Sprague-Dawley rat assessed as inhibition of carrageenan-induced paw edema at 30 mg/kg, ip administered 30 mins before carrageenan challenge measured at 12 hrs. Further details: scale not given: the % may be the effect or the level left. Format: functional. The conditions noted are these: route intraperitoneal. A digest of the protocol:
as §1

In data set [22] the test system is Rattus norvegicus. Briefly: Antiinflammatory activity in Sprague-Dawley rat assessed as inhibition of carrageenan-induced paw edema at 100 mg/kg, ip administered 30 mins before carrageenan challenge measured at 6 hrs. The arrangement: scale not given: the % may be the effect or the level left. Format: functional. The conditions noted are these: route intraperitoneal. The gist of the method:
as §1

A further data set addresses Stromelysin-1 (Homo sapiens, UniProt P08254). Briefly: Inhibition of human MMP3 in cell-free system by fluorescent spectroscopy. The gist of the method:
as §3

The term IC50 denotes the concentration that inhibits the measured activity by half. Broadly, the clearance is a measure of how efficiently the substance is removed, as volume per time. Usually MRT inf stands for the average time that molecules of a dose stay in the body. For orientation: AUC(0-inf) means the area under the concentration-time curve extrapolated to infinity. A word on the half-life: it is the time in which the quantity being followed falls by half. One may read the Tmax as the time at which the peak concentration occurs. The bioavailability is dose-corrected exposure relative to a reference, in per cent. What is called Cmax is the highest concentration seen after dosing. As a reminder, the inhibition in vivo is the relative decrease from the control value, in per cent. One may read the microsomal CLint as the rate of metabolic loss divided by the concentration.

SMILES strings stand for the structures.

T1 sequence (P78536 whole entry, the tested form may be a part): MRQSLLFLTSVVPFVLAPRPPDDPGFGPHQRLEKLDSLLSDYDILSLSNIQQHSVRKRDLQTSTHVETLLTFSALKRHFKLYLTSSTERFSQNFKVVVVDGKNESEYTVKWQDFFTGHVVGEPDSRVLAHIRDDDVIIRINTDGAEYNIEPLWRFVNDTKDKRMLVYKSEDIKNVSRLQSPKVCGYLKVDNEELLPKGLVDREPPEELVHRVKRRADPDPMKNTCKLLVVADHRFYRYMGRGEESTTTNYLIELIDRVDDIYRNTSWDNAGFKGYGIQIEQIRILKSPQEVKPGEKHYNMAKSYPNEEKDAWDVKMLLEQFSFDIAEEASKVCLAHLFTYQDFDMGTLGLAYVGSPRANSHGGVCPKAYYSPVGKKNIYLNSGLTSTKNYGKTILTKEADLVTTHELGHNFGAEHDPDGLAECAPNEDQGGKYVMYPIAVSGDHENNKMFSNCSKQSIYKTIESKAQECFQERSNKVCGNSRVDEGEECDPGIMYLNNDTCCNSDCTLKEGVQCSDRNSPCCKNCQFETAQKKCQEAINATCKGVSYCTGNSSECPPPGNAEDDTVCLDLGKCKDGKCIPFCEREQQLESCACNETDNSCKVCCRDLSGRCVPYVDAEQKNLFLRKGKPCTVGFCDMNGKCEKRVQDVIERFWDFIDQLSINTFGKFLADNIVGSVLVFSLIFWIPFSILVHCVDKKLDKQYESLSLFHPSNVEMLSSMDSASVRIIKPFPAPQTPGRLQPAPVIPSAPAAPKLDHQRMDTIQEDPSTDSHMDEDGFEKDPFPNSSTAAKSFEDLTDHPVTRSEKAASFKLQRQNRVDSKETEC
Sequence of Stromelysin-1 (P08254 whole entry): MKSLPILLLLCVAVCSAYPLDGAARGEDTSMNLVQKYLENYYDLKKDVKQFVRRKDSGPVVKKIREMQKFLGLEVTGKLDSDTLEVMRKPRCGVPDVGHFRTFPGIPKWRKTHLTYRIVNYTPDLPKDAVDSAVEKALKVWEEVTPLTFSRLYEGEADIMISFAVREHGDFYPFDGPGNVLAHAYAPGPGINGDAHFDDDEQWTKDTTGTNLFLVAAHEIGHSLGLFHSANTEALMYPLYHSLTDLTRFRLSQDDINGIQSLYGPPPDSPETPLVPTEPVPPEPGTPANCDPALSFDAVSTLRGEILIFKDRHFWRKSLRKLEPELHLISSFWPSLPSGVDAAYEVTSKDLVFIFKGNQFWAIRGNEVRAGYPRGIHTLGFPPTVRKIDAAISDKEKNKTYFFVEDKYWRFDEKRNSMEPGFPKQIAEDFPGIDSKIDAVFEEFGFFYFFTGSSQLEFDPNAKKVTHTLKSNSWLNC
Sequence of Matrix metalloproteinase-9 (P14780 whole entry, the tested form may be a part): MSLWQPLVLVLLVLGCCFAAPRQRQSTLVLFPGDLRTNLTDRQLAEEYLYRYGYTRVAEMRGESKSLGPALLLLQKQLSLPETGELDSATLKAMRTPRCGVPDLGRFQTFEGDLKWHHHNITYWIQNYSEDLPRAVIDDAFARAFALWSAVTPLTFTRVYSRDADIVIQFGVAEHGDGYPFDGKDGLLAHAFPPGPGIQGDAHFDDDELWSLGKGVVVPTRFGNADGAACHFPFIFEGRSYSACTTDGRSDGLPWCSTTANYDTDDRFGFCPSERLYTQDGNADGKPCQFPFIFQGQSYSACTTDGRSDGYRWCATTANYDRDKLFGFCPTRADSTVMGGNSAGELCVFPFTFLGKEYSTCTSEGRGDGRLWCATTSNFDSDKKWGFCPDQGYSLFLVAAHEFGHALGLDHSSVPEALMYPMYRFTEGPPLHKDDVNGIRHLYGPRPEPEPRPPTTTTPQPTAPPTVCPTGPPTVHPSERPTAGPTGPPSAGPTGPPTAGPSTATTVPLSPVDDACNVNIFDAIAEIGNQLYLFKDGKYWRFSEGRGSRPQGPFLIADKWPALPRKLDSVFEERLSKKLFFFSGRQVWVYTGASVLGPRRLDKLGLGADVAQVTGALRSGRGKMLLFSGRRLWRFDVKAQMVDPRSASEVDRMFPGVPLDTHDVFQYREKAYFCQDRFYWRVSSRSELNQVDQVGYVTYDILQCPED

Consider `Cc1ccc2oc(=O)c(CC(CCc3ccc(OCCN(C)C)cc3)C(=O)NO)cc2c1` (stereo not given), for which the figures for the IC50 (in [1]; in the data set filed under Mus musculus [2]; in [3]) were 110 nM, “Not Active” and 0.66 nM, respectively.

As to `CCN(CC)CCOc1ccc(CCC(Cc2cc3cc(C)ccc3oc2=O)C(=O)NO)cc1` (stereo not given), the concentration for half-maximal inhibition (IC50) was 140 nM in data set [1], “Not Active” in the data set listed under Mus musculus [2] and 0.53 nM in data set [3].

Consider `CCN(CC)CCOc1ccc(CCC(Cc2cc3ccc(F)cc3oc2=O)C(=O)NO)cc1` (stereo not given), for which the IC50 in data set [1] was 70 nM; in the data set listed under Mus musculus [2] it was “Not Active”; in data set [3], 0.46 nM.

As for `CCN(CC)CCOc1ccc(CCC(Cc2cc3ccc(C)cc3oc2=O)C(=O)NO)cc1` (stereo not given), the Activity in the data set on Rattus norvegicus [4] was 8%; in the data set on Rattus norvegicus [16] it was 35%; in the data set on Rattus norvegicus [21], 14%; in the data set with Rattus norvegicus [22] it was 20%. Besides, the clearance in [5] was 44.3 mL/min/kg. Further, the MRT inf in data set [6] was determined as 2.9 h; in data set [11], 1.14 h. Besides, in data set [7], the Vd is 3.04 L/kg. Further, the AUC(0-inf) in data set [8] came to 4690 ng·h/mL; in data set [14] it was 1880 ng·h/mL. Further, the half-life was 3.19 h in data set [9] and 2.8 h in [17]. In data set [10], the Tmax is 2 h. Also, in data set [12], the bioavailability worked out at 41.6%. In addition, the half-inhibitory concentration (IC50) in data set [13] was 23 nM; in data set [1] it was 60 nM; against Interstitial collagenase it was 557 nM; in the data set filed under Mus musculus [2], “Not Active”; in data set [3] it was 0.28 nM; against Stromelysin-1 it was 8.7 nM. In data set [15], this molecule returned a half-life at 40 µM of 1.22 h. The same molecule displayed a Cmax in [18] of 1140 ng/mL. The inhibition in vivo at 30 mg/kg with Mus musculus [19] stood at 74%. The same molecule came in with a microsomal CLint at 40 µM in data set [20] of 9.5 µL/min/mg.

For the molecule `Cc1ccc2oc(=O)c(CC(CCCCc3ccccc3)C(=O)NO)cc2c1` (stereo not given), the IC50 in [1] was > 3000 nM; in the data set listed under Mus musculus [2] it was “Not Active”; in data set [3], 32.8 nM.

With `Cc1ccc2oc(=O)c(CC(CCc3ccc(O)cc3)C(=O)NO)cc2c1` (stereo not given), the concentration for half-maximal inhibition (IC50) in data set [1] is 920 nM; in the data set listed under Mus musculus [2], “Not Active”; in data set [3] it was 0.3 nM.

On to `Cc1ccc2oc(=O)c(CC(Cc3ccc(OCCN4CCCCC4)cc3)C(=O)NO)cc2c1` (stereo not given), for which the half-inhibitory concentration (IC50) in data set [1] was 1500 nM; in the data set filed under Mus musculus [2], “Not Active”; in data set [3] it was 10.9 nM.

Regarding `Cc1ccc2oc(=O)c(CC(Cc3cccc(OCCN4CCCCC4)c3)C(=O)NO)cc2c1` (stereo not given), the IC50 in data set [1] was 260 nM; in the data set listed under Mus musculus [2], “Not Active”; in data set [3], 1.07 nM.

Consider `Cc1ccc2oc(=O)c(CC(CCc3ccc(OCCN4CCCCC4)cc3)C(=O)NO)cc2c1` (stereo not given), for which the IC50 in [1] was 200 nM; in the data set filed under Mus musculus [2] it was “Not Active”; in data set [3] it was 1.04 nM.

Consider `Cc1ccc2oc(=O)c(CC(CCc3cccc(OCCN4CCCCC4)c3)C(=O)NO)cc2c1` (stereo not given), for which the IC50 in data set [1] is 240 nM; in the data set listed under Mus musculus [2] it was “Not Active”; in data set [3], 0.9 nM.

Consider `Cc1ccc2oc(=O)c(CC(CCCc3ccc(OCCN4CCCCC4)cc3)C(=O)NO)cc2c1` (stereo not given), for which the half-inhibitory concentration (IC50) in data set [1] was 320 nM; in the data set listed under Mus musculus [2], “Not Active”; in data set [3], 1.07 nM.

For `Cc1ccc2oc(=O)c(CC(CCCc3cccc(OCCN4CCCCC4)c3)C(=O)NO)cc2c1` (stereo not given), the IC50 is 230 nM in [1], “Not Active” in the data set listed under Mus musculus [2] and 0.27 nM in [3].

As to `Cc1ccc2oc(=O)c(CC(Cc3ccccc3)C(=O)NO)cc2c1` (stereo not given), the half-maximal inhibitory concentration (IC50) is 520 nM in data set [1], “Not Active” in the data set filed under Mus musculus [2] and 0.5 nM in [3].

Values taken from ChEMBL document CHEMBL1629442, “Structure based optimization of chromen-based TNF-α converting enzyme (TACE) inhibitors on S1' pocket and their quantitative structure-activity relationship (QSAR) study” (Bioorg Med Chem, 2010).
